The record followed here is ChEMBL document CHEMBL1138361, “4-acyl-1-(4-aminoalkoxyphenyl)-2-ketopiperazines as a novel class of non-brain-penetrant histamine H3 receptor antagonists” (J Med Chem, 2007).

Data set [1] can be described thus: Oral bioavailability in Beagle dog at 2.0 mg/kg, po. The conditions noted are these: in vivo. The class given is ADME, organism-based, Canis lupus familiaris. In short, it runs like this: (§1)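 Single iv and oral doses given to male CD Sprague-Dawley rats (1 mg/kg iv, 3 mg/kg po) and male Beagle dogs (1 mg/kg iv, 2 mg/kg po). Vehicle was a DMSO-PEG 200-water (5:45:50) solution. Serial and terminal blood samples were taken at time points up to 7, 12 or 24 h postdose.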

Data set [2] can be described thus: Oral bioavailability in CD Sprague-Dawley rat at 3.0 mg/kg, po. Format: ADME, organism-based. The conditions noted are these: in vivo. In short, it runs like this:
as §1

Data set [3] in a line: Half life in CD Sprague-Dawley rat at 1.0 mg/kg, iv. Set-up: dose 1 mg/kg, route intravenous. The conditions noted are these: in vivo. Format: ADME, organism-based. An outline of the steps: as §1
Data set [4] can be described thus: Ratio of drug level in brain to blood in CD Sprague-Dawley rat at 1 mg/kg, iv after 5 mins. Format: ADME, organism-based. Also noted: dose 1 mg/kg, route intravenous. The following applies: brain and blood. In short, it runs like this: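 Male CD Sprague-Dawley rats were dosed iv in DMSO-PEG 200-water (5:45:50). Blood and brain were collected 5 min postdose under terminal isoflurane anesthesia. Blood was protein-precipitated; brain was homogenized and extracted. Parent drug was quantified by LCMS/MS.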

A short description of data set [5]: Clearance in Beagle dog at 1.0 mg/kg, iv. The class given is ADME, organism-based, Canis lupus familiaris. Set-up: dose 1 mg/kg, route intravenous. The conditions noted are these: in vivo. An outline of the steps: as §1
A short description of data set [6]: Clearance in CD Sprague-Dawley rat at 1.0 mg/kg, iv. The conditions noted are these: in vivo. The class given is ADME, organism-based. Also noted: dose 1 mg/kg, route intravenous. An outline of the steps:
as §1

Data set [7] can be described thus: Volume of distribution in CD Sprague-Dawley rat at 1.0 mg/kg, iv. The class given is ADME, organism-based. Also noted: dose 1 mg/kg, route intravenous. The following applies: in vivo. In short, it runs like this:
as §1

The nature of data set [8]: Cmax in CD Sprague-Dawley rat at 3.0 mg/kg, po. Format: ADME, organism-based. Set-up: dose 3 mg/kg, route oral. The following applies: in vivo. An outline of the steps:
as §1

A short description of data set [9]: Tmax in Beagle dog at 1.0 mg/kg, iv. The class given is ADME, organism-based, Canis lupus familiaris. Also noted: dose 1 mg/kg, route intravenous. The following applies: in vivo. An outline of the steps: as §1
The nature of data set [10]: Tmax in CD Sprague-Dawley rat at 1.0 mg/kg, iv. Format: ADME, organism-based. The conditions noted are these: in vivo. Also noted: dose 1 mg/kg, route intravenous. An outline of the steps:
as §1

The nature of data set [11]: Volume of distribution in Beagle dog at 1.0 mg/kg, iv. Format: ADME, organism-based, Canis lupus familiaris. Set-up: dose 1 mg/kg, route intravenous. The conditions noted are these: in vivo. In short, it runs like this:
as §1

The nature of data set [12]: Tmax in Beagle dog at 2.0 mg/kg, po. Format: ADME, organism-based, Canis lupus familiaris. Also noted: dose 2 mg/kg, route oral. The conditions noted are these: in vivo. An outline of the steps:
as §1

Data set [13] in a line: Tmax in CD Sprague-Dawley rat at 3.0 mg/kg, po. Format: ADME, organism-based. Set-up: dose 3 mg/kg, route oral. The conditions noted are these: in vivo. An outline of the steps:
as §1

Data set [14] can be described thus: AUC in Beagle dog at 1.0 mg/kg, iv. Set-up: dose 1 mg/kg, route intravenous. Format: ADME, organism-based, Canis lupus familiaris. The conditions noted are these: plasma. An outline of the steps: as §1
The nature of data set [15]: Cmax in Beagle dog at 1.0 mg/kg, iv. Format: ADME, organism-based, Canis lupus familiaris. Set-up: dose 1 mg/kg, route intravenous. The conditions noted are these: in vivo. An outline of the steps:
as §1

A short description of data set [16]: Partition coefficient, log D at pH 7.4. Format: physicochemical. The conditions noted are these: octanol/water. In short, it runs like this:
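Compound in phosphate buffer was shaken with buffer-saturated octanol (3 × 50 inversions). Phases were separated by centrifugation at 300g for 15 min. Both phases were quantified by HPLC, and log D was calculated from peak areas normalized to injection volume.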

A short description of data set [17]: AUC in Beagle dog at 2.0 mg/kg, po. The conditions noted are these: plasma. Also noted: dose 2 mg/kg, route oral. The class given is ADME, organism-based, Canis lupus familiaris. An outline of the steps: as §1
A short description of data set [18]: Cmax in CD Sprague-Dawley rat at 1.0 mg/kg, iv. The class given is ADME, organism-based. Set-up: dose 1 mg/kg, route intravenous. The following applies: in vivo. An outline of the steps: as §1
Data set [19] is described as follows: AUC in CD Sprague-Dawley rat at 3.0 mg/kg, po. The class given is ADME, organism-based. Also noted: dose 3 mg/kg, route oral. The following applies: plasma. An outline of the steps:
as §1

Data set [20] in a line: Cmax in Beagle dog at 2.0 mg/kg, po. The conditions noted are these: in vivo. Format: ADME, organism-based, Canis lupus familiaris. Set-up: dose 2 mg/kg, route oral. An outline of the steps:
as §1

Data set [21] in a line: AUC in CD Sprague-Dawley rat at 1.0 mg/kg, iv. The class given is ADME, organism-based. Set-up: dose 1 mg/kg, route intravenous. The conditions noted are these: plasma. In short, it runs like this:
as §1

Data set [22] in a line: Half life in Beagle dog at 1.0 mg/kg, iv. The conditions noted are these: in vivo. The class given is ADME, organism-based, Canis lupus familiaris. Set-up: dose 1 mg/kg, route intravenous. In short, it runs like this:
as §1

A short description of data set [23]: AUC in CD Sprague-Dawley rat at 2.9 mg/kg, po. Format: ADME, organism-based. The following applies: plasma. Set-up: dose 2.9 mg/kg, route oral.
Data set [24] is described as follows: Tmax in CD Sprague-Dawley rat at 2.9 mg/kg, po. Format: ADME, organism-based. Set-up: dose 2.9 mg/kg, route oral. The following applies: in vivo.
Data set [25] is described as follows: Oral bioavailability in CD Sprague-Dawley rat at 2.9 mg/kg, po. The following applies: in vivo. Format: ADME, organism-based.
Data set [26] can be described thus: Cmax in CD Sprague-Dawley rat at 2.9 mg/kg, po. The conditions noted are these: in vivo. Format: ADME, organism-based. Also noted: dose 2.9 mg/kg, route oral.

`C[C@@H]1CCCN1CCCOc1ccc(N2CCN(C(=O)c3ccc(F)cc3F)CC2=O)cc1.O=CO`: the bioavailability in data set [1] was 100%; in data set [2], 48%. For the same molecule, the half-life is 1.1 h in [3] and 4.3 h in data set [22]. Further, the Kp at 5 min in data set [4] was found to be 0.2. Moreover, the clearance in data set [5] was found to be 0.39 L/h/kg; in data set [6], 1.86 L/h/kg. Besides, the figures for the Vd in data set [7] and in [11] were 2 L/kg and 2.3 L/kg, respectively. The peak concentration (Cmax) is 0.109 µg/mL in [8], 0.414 µg/mL in data set [15], 0.291 µg/mL in data set [18] and 0.734 µg/mL in [20]. The Tmax in data set [9] came to 4.8 min; in data set [10] it was 4.8 min; in [12] it was 4 h; in data set [13], 4 h. Besides, the AUC in data set [14] is 2.16 µg·h/mL; in data set [17], 4.8 µg·h/mL; in data set [19], 0.753 µg·h/mL; in data set [21], 0.682 µg·h/mL. In data set [16], the logD was -0.08.

As to `Cl.O=C(c1ccc(F)cc1)N1CCN(c2ccc(OC3CCN(C4CCC4)CC3)cc2)C(=O)C1`, the AUC was 0.76 µg·h/mL in data set [23] and 0.837 µg·h/mL in data set [21]. Further, the half-life in [3] is 2 h. The Tmax in data set [24] came to 2 h; in data set [10] it was 4.8 min. The same molecule returned a bioavailability in data set [25] of 35%. Besides, the clearance in data set [6] worked out at 1.08 L/h/kg. Further, in [7], the Vd came out at 2.5 L/kg. For the same molecule, the pH-dependent lipophilicity (logD) in data set [16] is 0.9. In addition, the Cmax worked out at 0.337 µg/mL in [18] and 0.091 µg/mL in data set [26].

One may read the bioavailability as the share of a dose that reaches the circulation, judged against a reference dose that is usually intravenous. Read a high bioavailability as good availability. The half-life is how long it takes for the measured level to halve. A high value points to slow loss. As a reminder, the Kp is tissue or fluid exposure divided by exposure in the circulation. Broadly, the clearance is a measure of how efficiently the substance is removed, as volume per time. Low values mean a low capacity for elimination, high ones a high capacity for elimination. What is called Vd is the apparent volume that relates the amount in the body to the concentration in plasma or blood. A high value points to extensive tissue distribution. A word on the Cmax: it is the maximum level reached in the sampled fluid or tissue. The term Tmax denotes the time at which the peak concentration occurs. One may read the AUC as the area under the concentration-time curve, a measure of exposure. As a reminder, the logD is lipophilicity at a set pH, counting ionised and neutral species. Read a low logD as a more hydrophilic compound.
